These results are taken from paper PMC11618768 (Scientific Reports, 2024).

Data set [1] deals with MRSA. Particulars: cited from earlier work.
Another data set concerns MRSA strain (ATCC 43300). The data set is described as follows: MIC and MBC, broth dilution. It counts as cell-based, Methicillin-resistant Staphylococcus aureus. The method, boiled down:
(§1)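 Strains were grown from LB agar colonies in LB (180 rpm, 37 °C, 12 h), then diluted 1:100 and grown 3 h to log phase. The inoculum was adjusted to 1 × 10^6 CFU/mL for 96-well broth dilution, 37 °C, 18 h. MIC was the lowest concentration without visible growth. For MBC, 100.0 µL per well was plated on MHA (37 °C, 16–20 h); MBC was the lowest concentration without colonies.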
A general note: Broth dilution looks for growth in wells or tubes with falling amounts of substance.

The next data set deals with MRSA-244288. In words: MIC and MBC, broth dilution. It counts as cell-based, Methicillin-resistant Staphylococcus aureus. Conditions: MRSA-244,288, clinical isolate. The method, boiled down:
as §1

The subject of the next data set is MRSA-244661. In words: MIC and MBC, broth dilution. It is filed as cell-based, Methicillin-resistant Staphylococcus aureus. Conditions: MRSA-244,661, clinical isolate. The method, boiled down:
as §1

For a further data set, the system named is HK-2 cells. In words: Cell viability assay using MTT. It counts as cell-based. Put shortly: (§2)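 Cells were kept in RPMI 1640 with 10% FBS and 1% penicillin-streptomycin at 37 °C, 5% CO2. They were seeded at 1 × 10^5 cells/well and grown 24 h to about 80% confluence. After medium removal, test compound was added at final 0.78125–100.0 µg/mL (twofold series), with a 0.5% DMSO control. Exposure was 24 h or 48 h, then MTT for 4 h, A490. Three repeats; IC50 derived.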

A further data set concerns MRSA-244135. In words: MIC and MBC, broth dilution. Conditions: MRSA-244,135, clinical isolate. It counts as cell-based, Methicillin-resistant Staphylococcus aureus. The method, boiled down:
as §1

For data set [2], the system named is MRSA (ATCC 433000). The data set is described as follows: Scanning electron microscopy. Particulars: 2×MIC, 12 h. It is filed as cell-based, Methicillin-resistant Staphylococcus aureus. Put shortly: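 Log-phase MRSA exposed to test compound at 2×MIC for 12 h at 37 °C, with untreated cells as blank control. Cells were washed three times in PBS […]. They were fixed in 2.5% glutaraldehyde plus 2% paraformaldehyde for 12 h, air-dried and imaged by scanning electron microscopy.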

The subject of another data set is MRSA-244862. The data set is described as follows: MIC and MBC, broth dilution. It counts as cell-based, Methicillin-resistant Staphylococcus aureus. Conditions: MRSA-244,862, clinical isolate. The method, boiled down:
as §1

For data set [3], the system named is rabbit red blood cells (RBCs). The data set is described as follows: In vitro hemolysis assay. It is filed as cell-based. Particulars: 1 h, rabbit erythrocytes. The method, boiled down:
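Rabbit erythrocytes were exposed 1 h to test compound at 1/2×, 1× and 2× MIC. After centrifugation, supernatants were read spectrophotometrically at 570 nm and photographed. PBS served as negative control, and a positive control was included. n = 3.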

Another data set relates to P. notatum. Conditions: cited from earlier work.
Another data set has as its system MRSA-244268. In words: MIC and MBC, broth dilution. It is filed as cell-based, Methicillin-resistant Staphylococcus aureus. Conditions: MRSA-244,268, clinical isolate. Put shortly: as §1
The test system of a further data set is MRSA-244548. The data set is described as follows: MIC and MBC, broth dilution. It counts as cell-based, Methicillin-resistant Staphylococcus aureus. Particulars: MRSA-244,548, clinical isolate. The method, boiled down:
as §1

The subject of data set [4] is MRSA. In words: Mouse skin infection model. Particulars: day 13; 2.0 µg/mL once daily, mice. It counts as in vivo. Put shortly: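 SPF male and female mice (18.0–22.0 g) had dorsal fur shaved and both sides of the back scalded with a scaldometer. 20.0 µL log-phase MRSA (1.5-3 × 10^6 CFU/mL in sterile saline) went onto each wound, which was then covered with sterile gauze. Test compound or vancomycin (2.0 µg/mL, 20.0 µL) was applied topically once daily, and model mice got solvent. Wounds were photographed daily for 13 days, and H&E sections were taken on day 13 (n = 6).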

The test system of the next data set is LO2 cells. In words: Cell viability assay using MTT. It is filed as cell-based. The method, boiled down: as §2
The next data set has as its system MRSA-244757. In words: MIC and MBC, broth dilution. It counts as cell-based, Methicillin-resistant Staphylococcus aureus. Conditions: MRSA-244,757, clinical isolate. The method, boiled down:
as §1

For a further data set, the system named is MRSA-244358. The data set is described as follows: MIC and MBC, broth dilution. It is filed as cell-based, Methicillin-resistant Staphylococcus aureus. Conditions: MRSA-244,358, clinical isolate. The method, boiled down:
as §1

Another data set relates to MRSA-244410. The data set is described as follows: MIC and MBC, broth dilution. It is filed as cell-based, Methicillin-resistant Staphylococcus aureus. Particulars: MRSA-244,410, clinical isolate. The method, boiled down:
as §1

In data set [5] the test system is MRSA (ATCC 433000). The data set is described as follows: Time-kill assay. It is filed as cell-based, Methicillin-resistant Staphylococcus aureus. Conditions: 24 h. Put shortly: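 MRSA grown to log phase in LB (37 °C, 180 rpm) and adjusted to 1 × 10^6 CFU/mL. Incubated in 24-well plates with test compound at 0, 1/2×MIC or MIC for 24 h at 37 °C. Sampled every 2 h, with absorbance read at 570 nm.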

The subject of a further data set is B. subtilis. Conditions: cited from earlier work.
In a further data set the test system is HaCat cells. In words: Cell viability assay using MTT. It is filed as cell-based. Put shortly:
as §2

A further data set deals with human KB carcinoma cells. Conditions: cited from earlier work.
Data set [6] concerns MRSA (ATCC 433000). In words: SYTOX green and PI assay. It is filed as cell-based, Methicillin-resistant Staphylococcus aureus. Particulars: 1/2×, 2×MIC, 12 h. Put shortly: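 Log-phase MRSA grown in LB at 37 °C, 180 rpm, adjusted to 1 × 10^6 CFU/mL. Exposed to test compound at 1/2×, 1× and 2×MIC for 12 h at 37 °C, then stained with SYTO 9 and PI for 30 min in the dark. Washed twice in PBS (pH 7.5, 0.1 M), then imaged by fluorescence microscopy: green marks viable cells, red marks dead cells.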

Another data set relates to S. aureus. Conditions: cited from earlier work.
The subject of the next data set is MRSA-244425. In words: MIC and MBC, broth dilution. It is filed as cell-based, Methicillin-resistant Staphylococcus aureus. Particulars: MRSA-244,425, clinical isolate. Put shortly:
as §1

In data set [7] the test system is MRSA. Conditions: cited from earlier work. This is another data set of the same source.

Values after ≈ are worked out from the molar mass of the structure shown. Values joined by “and” are separate entries in the source; they are usually repeats but may differ in a detail not shown here. Equal values may be shown once. A value given as a limit tells only on which side of the number the result lay.

On to 8-Methoxygriseorhodin C, for which the “MIC against MRSA” value in the data set with MRSA [1] is given as 0.78 µg/mL.

For `CN[C@H](CC(C)C)C(=O)N[C@H]1C(=O)N[C@@H](CC(N)=O)C(=O)N[C@H]2C(=O)N[C@H]3C(=O)N[C@H](C(=O)N[C@H](C(=O)O)c4cc(O)cc(O)c4-c4cc3ccc4O)[C@H](O)c3ccc(c(Cl)c3)Oc3cc2cc(c3O[C@@H]2O[C@H](CO)[C@@H](O)[C@H](O)[C@H]2O[C@H]2C[C@](C)(N)[C@H](O)[C@H](C)O2)Oc2ccc(cc2Cl)[C@H]1O` [vancomycin, reference compound], in the data set on MRSA strain (ATCC 43300) (Staphylococcus aureus, ATCC43|ATCC43300|MRSA), the lowest concentration to inhibit growth (MIC) was 1 µg/mL (≈ 0.69 µM).

In the case of `COC1=CC(=O)c2c(O)c3c(c(O)c2C1=O)O[C@]1(Oc2c(cc4cc(C)oc(=O)c4c2O)[C@@H](O)[C@@H]1O)[C@@H]3O` [Griseorhodin C], the MIC (usually the smallest concentration in the dilution series that meets the test's criterion for growth inhibition) in the data set on MRSA-244288 was found to be 1 µg/mL (≈ 1.9 µM); with MRSA-244661, 1 µg/mL (≈ 1.9 µM); against MRSA-244135, 2 µg/mL (≈ 3.8 µM); with MRSA-244862, 1 µg/mL (≈ 1.9 µM); against MRSA-244268, 2 µg/mL (≈ 3.8 µM); against MRSA-244548 it was 0.5 µg/mL (≈ 0.95 µM). Besides, the MIC against MRSA-244757 was 1 µg/mL (≈ 1.9 µM); with MRSA-244358 it was 1 µg/mL (≈ 1.9 µM); in the data set on MRSA-244410 it was 1 µg/mL (≈ 1.9 µM); in the data set on MRSA-244425, 1 µg/mL (≈ 1.9 µM); against MRSA strain (ATCC 43300) (MRSA ATCC 43,300), 1.0 µg/mL and 1 µg/mL. The “Cell morphology under the microscope” value in the data set on HK-2 cells (50 ~ 100 µg/mL) was “the cell morphology remained normal and the arrangement was regular, and no fragmentation or cell death was observed”; with LO2 cells (50 ~ 100 µg/mL) it was “the cell morphology remained normal and the arrangement was regular, and no fragmentation or cell death was observed”; in the data set with HaCat cells (50 ~ 100 µg/mL) it was “the cell morphology remained normal and the arrangement was regular, and no fragmentation or cell death was observed”. Moreover, the “IC50 (cell viability)” value was 86.32 µg/mL (≈ 164 µM) with HK-2 cells (MTT, 48 h); 156.2 µg/mL (≈ 297 µM) in the data set on LO2 cells (MTT, 48 h); 59.27 µg/mL (≈ 113 µM) with HaCat cells (MTT, 48 h). The “Morphological changes of MRSA by SEM” value in the data set with MRSA (ATCC 433000) [2] is “the cell walls appeared wrinkled, the surfaces showed signs of damage, and cellular integrity was compromised”. In addition, the figures for the Hemolysis rate in [3] (1/2 MIC), in [3] (2×MIC) and in data set [3] (MIC) were 0.70%, 2.13% and 1.77%, respectively. The Inhibitory activity entry in the data set with P. notatum, in the data set on B. subtilis, in the data set on human KB carcinoma cells and in the data set on S. aureus was “inhibitory activity” throughout. For the same compound, the “HE staining of skin wound” value in the data set on MRSA [4] is “fewer inflammatory cells, lower thickness, and better structural integrity of hair follicles and other structures compared to the Vancomycin-treated group”. Also, the “Inhibition of MRSA growth in time-kill curve” value in the data set with MRSA (ATCC 433000) [5] (1/2×MIC, vs control group) was “some inhibition of MRSA growth compared to the control group”. Moreover, the “Bacteriostatic activity in time-kill curve compared with vancomycin” value in the data set on MRSA (ATCC 433000) [5] (MIC) is “stronger bacteriostatic activity against MRSA than the clinically positive control drug, vancomycin”. The “LIVE/DEAD fluorescence (red dead, green viable cells)” value in the data set on MRSA (ATCC 433000) [6] is reported as “exhibits bactericidal effects against MRSA”.

With 7,8-dideoxygriseorhodin C, the “Decrease in MIC on simultaneous treatment with oxacillin” value with MRSA [7] was “approximately tenfold decrease in MIC”. Besides, in the data set with MRSA [7] (with oxacillin), the Combination index is less than 0.5.
